Read-outs that look alike come from different tables or passages of the source. One block for each molecule: values may come before it.
Experiments:
[1] = Pharmacokinetics, HPLC analysis of plasma; format: in vivo, Fisher 344 rats
[2] = tested on: AOM-induced colonic ACF and tumors; format: in vivo, Fisher 344 rats; conditions: for Weight: average ± SE
Summary of the method: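 Male Fisher 344 rats, 3–4 weeks old, about 90 g, acclimated 1 week. AOM 15 mg/kg or saline given s.c. once weekly for 2 weeks. […] Rats weighed weekly. Week-20 colons formalin-fixed 24 h, stained with 0.2% methylene blue 3–5 min; ACF counted microscopically. Week-40 tumors counted; long and short diameters measured. Mean ± SEM, ANOVA.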

[3] = format: in vivo, Fisher 344 rats; conditions: 7 days
Summary of the method: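 Male Fisher 344 rats, 8–9 weeks old, 7 per group. […] Killed by CO2 1 h after the last dose. Stomach, small intestine and colon inspected for ulcers under magnification, then formalin-fixed for histology. Heart, liver, lung and kidney collected for toxicity analysis.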

PGE2 = PGE2 in culture media of LPS-stimulated macrophages by ELISA; format: cell-based, mouse; conditions: RAW 264.7 macrophages, 130 μM for 12 h, then LPS 100 ng/ml overnight
Summary of the method: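 RAW 264.7 mouse macrophages grown in DMEM. 1.5×10⁶ cells pre-incubated 12 h with test compound at 130 μM, then stimulated with LPS 100 ng/ml overnight. PGE2 in culture media measured by ELISA. Mean ± SEM, ANOVA.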

β-catenin [4] = experiment: Immunofluorescent staining of β-catenin in colon sections of AOM rats; format: in vivo, rat; conditions: AOM study, 40 weeks
NF-κB subunit p65 [5] = experiment: Immunofluorescent staining of phospho-p65 in colon sections of AOM rats; format: in vivo, rat; conditions: AOM study, 40 weeks
Summary of the method: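 Colons from rats killed at week 40 were formalin-fixed and paraffin-embedded; 4 μm sections cut. Antigen retrieval by microwaving 15 min in 0.01 mol/l citrate, pH 6.0. Blocked with 5% donkey serum 30 min. Rabbit anti-phospho-p65 (Ser276) with mouse anti-β-catenin, or control IgG, applied overnight at 4°C. Fluorescent donkey secondaries 1 h at room temperature. Viewed by fluorescence microscopy.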

β-catenin [6] = experiment: Western blot of β-catenin in nuclear extracts of HCT116 cells; format: cell-based, human
Summary of the method: (§1)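 HCT116 cells grown in RPMI-1640. Cytoplasmic and nuclear fractions prepared by lysis, with NP-40 added at a later step; supernatant taken as cytoplasm. Nuclei washed, then resuspended in extraction buffer and pelleted. Standard western blot. Probes: rabbit anti-phospho-p65 (Ser276) for p65; mouse anti-β-catenin for β-catenin.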

NF-κB subunit p65 [7] = experiment: Western blot of p65 in nuclear extracts of HCT116 cells; format: cell-based, human
Summary of the method: as §1

[8] = cited from earlier work
[9] = 20 weeks, saline, diet IBU 500 ppm or p-IBU 900 ppm
[10] = 40 weeks, saline, diet IBU 500 ppm or p-IBU 900 ppm

SMILES: CC(C(=O)O)c1ccc(C(O)C(C)C)cc1 (stereo not drawn) [1-OH-ibuprofen]
plasma level of metabolite ([1]; 20 weeks (first value)): 4000 nM
plasma level of metabolite ([1]; 40 weeks): undetectable

SMILES: CC(C)Cc1ccc(C(C)C(=O)O)cc1 (stereo not drawn) [ibuprofen, Ibuprofen]
Weight ([2]; 20 weeks, AOM, diet IBU 500 ppm or p-IBU 900 ppm): 406±118.91
ACFs (ACF multiplicity) [2, 9]: 0
Tumors [2, 9]: 0
Weight [2, 9]: 416±6.11
Weight ([2]; 40 weeks, AOM, diet IBU 500 ppm or p-IBU 900 ppm): 432±8.84
ACFs [2, 10]: 0
Tumors (tumor multiplicity) [2, 10]: 0
Weight [2, 10]: 431±15.43
reduction of the multiplicity of ACF compared with vehicle ([2]; week 20, AOM rats, diet ibuprofen 500 ppm or p-ibuprofen 900 ppm): 37.9%
reduction of the multiplicity of colon tumors compared with vehicle ([2]; week 40, AOM rats, diet ibuprofen 500 ppm or p-ibuprofen 900 ppm): 56.6%
rats with stomach ulceration ([3]; ibuprofen 670 mg/kg by gavage, 7 rats): 85.7%
ulceration in stomach or intestine ([3]; low dose by gavage): did not lead to ulceration
suppression of PGE2 production compared to LPS-treated control (PGE2): 84.1%
effect on AOM-induced β-catenin cytoplasmic accumulation and nuclear translocation (β-catenin [4]): reduced
effect on phosphorylation of p65 (NF-κB activation) (NF-κB subunit p65 [5]): not ibuprofen inhibited
β-catenin levels in nuclear extracts compared to vehicle-treated control (β-catenin [6]): markedly decreased
nuclear translocation of the NF-κB subunit p65 (NF-κB activation) (NF-κB subunit p65 [7]): inhibitory effect was not observed

SMILES: CC(C)Cc1ccc(C(C)C(=O)NCC(=O)O)cc1 (stereo not drawn) [ibuprofen-NHCH2COOH]
GI toxic side effects compared to the parent molecule [8]: decreased

SMILES: CC(C)Cc1ccc(C(C)C(=O)OCCN(C)C)cc1.Cl (stereo not drawn) [ibuprofen-O(CH2)2N(CH3)2HCl]
GI toxic side effects compared to the parent molecule [8]: decreased

More lines, now with the values ahead:

plasma level of metabolite ([1]; group fed a diet of ibuprofen): 99000 nM
plasma level of metabolite ([1]; group fed a diet of p-ibuprofen): 102000 nM
SMILES: CC(C(=O)O)c1ccc(CC(C)(C)O)cc1 (stereo not drawn) [2-OH-ibuprofen]

plasma level of metabolite ([1]; 20 weeks (first value)): 3000 nM
plasma level of metabolite ([1]; 40 weeks): 3000 nM
SMILES: CC(Cc1ccc(C(C)C(=O)O)cc1)C(=O)O (stereo not drawn) [carboxy-ibuprofen]

plasma level of metabolite ([1]; 20 weeks (first value)): 1000 nM
plasma level of metabolite ([1]; 40 weeks): 1000 nM
SMILES: CC(C)Cc1ccc(C(C)C(=O)O[C@@H]2O[C@H](C(=O)O)[C@@H](O)[C@H](O)[C@H]2O)cc1 (stereo partly drawn) [ibuprofen-glucuronide]
